Assay outcomes deposited in PubChem by several laboratories.
In the library only some 1.1% were active in any assay of this set; here they are far more common.
NR2E3 ag-1 – NR2E3 agonists in two-hybrid cells, primary screen, cell-based, luminescence, CHO-S, Gal4-NCOR/VP16-NR2E3. inhibition of corepressor binding, % at 3.98 µM. Photoreceptor-specific nuclear receptor (Homo sapiens), Q9Y5X4. actives 0.35% (n = 360,000). AID 602229, 2012. luciferase;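 active = inhibition above the mean of all tested compounds plus 3 SD, cut at about 70% in these data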;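 note: higher means lower luciferase signal from less NR2E3 corepressor binding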
MT1-MMP act inh – blockers of MT1-MMP proenzyme processing, primary screen, HT1080 RFP-PRO-GFP cells, GFP/RFP fluorescence | GFP/RFP ratio fluorescence, overnight; percent of plate control window, DMSO zero | GFP/RFP ratio change, % at 20 µM | actives 0.061% (n = 360,000);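 active = GFP/RFP ratio change of at least 30% with cell ATP level not reduced by more than half and red fluorescence within 50% of control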
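Read-out: GFP/RFP fluorescence ratio; Test system: RFP-PRO-GFP reporter HT1080 cells; Compound dosing: single-point 20 µM compound, 1% DMSO; Times: overnight compound exposure at 37 °C.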
NR2E3 ag-2 – inhibitors of NR2E3-RetCOR corepressor binding, primary screen, NR2E3 agonist project, biochemical, TR-FRET, GST-NR2E3, biotin-RetCOR; Photoreceptor-specific nuclear receptor (Homo sapiens), Q9Y5X4; 1536-well; inhibition of corepressor binding, % at 4.78 µM; actives 0.12% (n = 320,000);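 active = percent inhibition above the cutoff of mean plus 3 SD of all tested compounds, set per screening campaign, cut at about 20% in these data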
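Material: NR2E3–RetCOR corepressor complex | Quantity: 1.35 nM GST-tagged NR2E3 final | Schedule: 5 h at 4 °C | Replication: Singlicate compound wells | Reagent: RetCOR corepressor, biotinylated, 7 nM | Controls: Biotin wells as high control, 0.6% DMSO wells as low control | Signal: TR-FRET, Eu(K)-anti-GST donor, streptavidin-D2 acceptor, ex 340, em 617/671 nm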
core dimer inh – inhibitors of HCV core protein dimerization, primary screen, biochemical, TR-FRET, high-throughput; AID 1899, 2009; actives 0.33% (n = 300,000); TR-FRET GST/Flag-core106 dimerization, 1536-well; inhibition, % at 5 µM;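 active = inhibition above the mean of all tested compounds plus 3 SD, set per screening campaign, cut at about 45% in these data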
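Material: Tagged HCV core106 pair (GST and Flag) | Amount: GST-core106 13.5 nM, Flag-core106 17 nM | Medium: KF-containing HEPES buffer, pH 7.45, DTT, CHAPS, BSA | Reagent: Eu donor and XL665 acceptor anti-tag antibodies | Schedule: 4 h at 22.5 °C | Technique: Time-resolved FRET, ex 340 nm, em 617 and 671 nm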
DAGLB inh – DAGLB lipase inhibitors, primary screen, biochemical, fluorescence, HTS. inhibition, % at 5.17 µM. HEK293T DAGLB membrane lysate, EnzChek fluorogenic substrate. actives 0.059% (n = 340,000). Diacylglycerol lipase-beta (Homo sapiens), Q8NCG7; in the data active = inhibition above about 34%
Target sequence (Q8NCG7 whole entry, looked up): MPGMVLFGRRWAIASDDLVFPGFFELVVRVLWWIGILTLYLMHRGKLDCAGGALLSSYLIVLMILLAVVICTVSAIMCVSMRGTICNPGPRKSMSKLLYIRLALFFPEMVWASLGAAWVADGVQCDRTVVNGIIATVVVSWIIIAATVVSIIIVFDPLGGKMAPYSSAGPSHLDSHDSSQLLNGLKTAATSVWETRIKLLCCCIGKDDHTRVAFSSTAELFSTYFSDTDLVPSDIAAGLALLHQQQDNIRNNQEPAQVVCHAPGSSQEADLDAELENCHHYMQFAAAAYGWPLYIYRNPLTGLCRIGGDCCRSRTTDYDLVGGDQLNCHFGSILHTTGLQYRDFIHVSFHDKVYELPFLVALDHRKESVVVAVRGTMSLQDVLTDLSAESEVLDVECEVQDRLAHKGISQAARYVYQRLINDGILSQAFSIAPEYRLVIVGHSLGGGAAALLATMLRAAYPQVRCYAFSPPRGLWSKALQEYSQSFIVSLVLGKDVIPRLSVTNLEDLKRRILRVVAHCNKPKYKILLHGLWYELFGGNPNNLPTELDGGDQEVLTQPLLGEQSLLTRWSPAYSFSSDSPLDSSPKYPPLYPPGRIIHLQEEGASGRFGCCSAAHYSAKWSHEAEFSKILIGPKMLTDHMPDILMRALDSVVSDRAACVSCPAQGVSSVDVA
Vif inh – HIV Vif self-association inhibitors, primary screen, imaging, HEK293T, single point; HEK293T cells, Vif self-association by quenched fluorescence, 24 h; inhibition, % at 7.49 µM; actives 0.35% (n = 340,000); AID 602346, 2012; in the data active = inhibition above about 50%, passing the limit was not always enough
NR2E3 ag confirm – NR2E3 agonist confirmation in cells, cell-based, luminescence, CHO-S two-hybrid. shares compounds with NR2E3 ag-1. CHO-S mammalian two-hybrid NR2E3-NCOR, luciferase luminescence. inhibition, % at 3.98 µM. actives 51% (n = 2,300);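 active = average inhibition above a cutoff equal to the mean inhibition of all tested compounds plus one SD, cut at about 70% in these data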
GAL4-VP16 luc – GAL4-VP16 reporter modulators, confirmation, counter-screen for NR2E3 agonist project, cell-based, luminescence, CHO-S, high throughput; shares compounds with NR2E3 ag-1; CHO-S GAL4-VP16 luciferase reporter; inhibition, % at 3.98 µM; AID 624379, 2012; actives 29% (n = 2,300);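 active = mean inhibition above a cutoff equal to the average over all tested compounds plus one standard deviation, cut at about 70% in these data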;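 note: luciferase from a UAS reporter driven by GAL4-VP16 transactivation; higher means less reporter light so more repression of VP16 activity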
Of the large screens only hits and unclear results are named; the others gave an inactive call (follow-up assays come after a bar, where shown).

Cn1nc(C(=O)NC2CCCCC2)c2c1-c1ccccc1SC2	none
CCn1ncc(/C=C/C(=O)Nc2c(C)nn(Cc3ccc(Cl)cc3Cl)c2C)c1C	none | NR2E3 ag confirm inactive | GAL4-VP16 luc inactive
CC(=NNC(=S)N1CCN(c2ccccn2)CC1)c1nccs1	NR2E3 ag-1 90 (no result: NR2E3 ag-2, core dimer inh) | NR2E3 ag confirm inactive | GAL4-VP16 luc inactive
N#CC(=C(O)CN1CCN(c2ccccc2F)CC1)c1nc(-c2ccccc2)cs1	none (no result: NR2E3 ag-2, core dimer inh) | NR2E3 ag confirm inactive | GAL4-VP16 luc inactive
CC(=O)N1c2ccc(S(=O)(=O)NCCc3ccccc3)cc2CC1C (stereo unspecified)	NR2E3 ag-1 73 | NR2E3 ag confirm inactive | GAL4-VP16 luc inactive
CC(C)N1C(=O)CSC1c1ccc(Br)cc1 (stereo unspecified)	none
COC1(OC)C(/C=C/c2ccc(C)cc2)C(C#N)(C#N)C1(OC)OC (stereo unspecified)	NR2E3 ag-1 77 | NR2E3 ag confirm inactive | GAL4-VP16 luc inactive
CNC(=O)CSc1nc2cc(S(=O)(=O)Nc3ccc(OC)cc3)ccc2o1	none
N#Cc1ccc(NC(=O)COC(=O)CCc2nc3ccccc3c(=O)[nH]2)cc1	none
Cc1cc(C)cc(NC(=O)CCc2nc3sc4c(c3c(=O)[nH]2)CCCC4)c1	NR2E3 ag-1 84, Vif inh 151 | NR2E3 ag confirm 96 | GAL4-VP16 luc inactive
CCC(CC)C(=O)Nc1cccc(C(=O)NCc2ccco2)c1	none
CN1CCc2c(sc(NC(=O)c3ccc([N+](=O)[O-])o3)c2C(N)=O)C1	none | NR2E3 ag confirm inactive | GAL4-VP16 luc inactive
COc1cc(C(=O)OCC(=O)NC2CC2)ccc1OCCC(C)C	none (no result: core dimer inh)
COc1ccccc1NC(=S)NNC(=O)c1ccc(Cl)cc1Cl	none | NR2E3 ag confirm inactive | GAL4-VP16 luc inactive
Cc1ccc(S(=O)(=O)N2CCN(c3ccnc4cc(Cl)ccc34)CC2)cc1	none
COc1ccc(S(=O)(=O)N2CCOC2CNC(=O)C(=O)NCc2ccccc2Cl)cc1 (stereo unspecified)	none
COc1ccc(OC)c(CCNC(=O)Cn2nc(C)c3c(C)n(-c4ccc(C)cc4)nc3c2=O)c1	NR2E3 ag-1 73.9 | NR2E3 ag confirm inactive | GAL4-VP16 luc inactive
CC(=O)N1c2ccc(S(=O)(=O)NCC3CCC(C(=O)Nc4cc(C)ccn4)CC3)cc2CC1C (stereo unspecified)	none | NR2E3 ag confirm inactive | GAL4-VP16 luc inactive
O=C(NNC(=O)c1ccccc1-n1cccc1)c1cncc(Br)c1	none (no result: NR2E3 ag-2, core dimer inh)
N#Cc1c(N)nc2c(c1-c1ccc(F)cc1)c(=O)nc1sccn12	none
CC[C@@]1(O)C(=O)OCc2c1cc1n(c2=O)Cc2cc3c(CN(C)C)c(O)ccc3nc2-1	none
CCOC(=O)C1=Nc2ccccc2C1=[N+]=[N-]	NR2E3 ag-1 97 | NR2E3 ag confirm inactive | GAL4-VP16 luc 79
Cc1ccc2[nH]c3c(N4CCN(Cc5ccccc5)CC4)ncnc3c2c1	NR2E3 ag-1 79 | NR2E3 ag confirm 88 | GAL4-VP16 luc 74
CO/N=C/c1ccc(N2CCN(C(=O)c3ccc(F)cc3)CC2)c([N+](=O)[O-])c1	none
Cc1ccc(N(CC(=O)NCc2ccco2)C(=O)CCC(=O)Nc2ccccn2)c(C)c1	none
Cc1csc2ncnc(NCCc3ccccn3)c12	NR2E3 ag-1 70.9 | NR2E3 ag confirm 89.7 | GAL4-VP16 luc 77.5
